≈ marks a conversion by molar mass, not a printed value. Calls of active or inactive are those of the source. The rule behind the calls is not given here.
Assays:
[1] = Fraction unbound in mouse plasma; format: ADME, cell-free
In short: (§1)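 Plasma protein binding measured in mouse and human plasma and expressed as percent free.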

[2] = Fraction unbound in human plasma; format: ADME, cell-free; in short: as §1
[3] = target: Survival motor neuron protein (Homo sapiens) (UniProt Q16637); test: Stabilization of human SMN protein expressed in HEK293 cells expressing SMN2 promoter after 24 hrs by luciferase reporter gene assay relative to control; format: cell-based
In short: (§2)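 SMN2-luc reporter cells seeded at 25,000/well overnight, then treated 24 h with six doses (3-fold serial dilutions, top final 10 or 30 μM), 0.1% DMSO. Firefly and Renilla luciferase read by dual-luciferase assay, normalized to DMSO as percent; EC50 and maximal activation from curves. Mean ± SEM, ≥3 trials.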

[4] = Aqueous solubility of the compound at pH 7.4; format: physicochemical; conditions: aqueous solution
In short: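 Kinetic solubility measured in aqueous medium at pH 7.4.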

[5] = target: Survival motor neuron protein (Homo sapiens) (UniProt Q16637); test: Stabilization of SMN protein in 3813T fibroblasts derived from human SMA patient assessed as increase in SMN protein level after 48 hrs by SDS-PAGE and immunoblot
In short: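 hTERT-immortalized SMA patient 3813T fibroblasts seeded at 6000/well, next day dosed for 48 h at indicated concentrations, 0.1% DMSO. Lysed in boiling buffer (150 mM NaCl, 10 mM Tris pH 8.0, 2% SDS), run on 10% SDS-PAGE, SMN immunoblotted, normalized to tubulin or actin as fold over DMSO; one-way ANOVA with Dunnett.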

Plasma [6] = test: Cmax in mouse plasma at 20 mg/kg, po; format: ADME, organism-based; design: dose 20 mg/kg, route oral; conditions: in vivo
Plasma [7] = test: AUC (0 to 24 hrs) in mouse plasma at 20 mg/kg, po; format: ADME, organism-based; design: dose 20 mg/kg, time < 24 hr, route oral; conditions: in vivo
[8] = AUC (0 to 24 hrs) in mouse brain at 20 mg/kg, ip; format: ADME, organism-based; design: time < 24 hr, dose 20 mg/kg, route intraperitoneal
Plasma [9] = test: Tmax in mouse plasma at 20 mg/kg, ip; format: ADME, organism-based; conditions: in vivo
Plasma [10] = test: Tmax in mouse plasma at 20 mg/kg, po; format: ADME, organism-based; conditions: in vivo
Brain [11] = test: Tmax in mouse brain at 20 mg/kg, ip; format: ADME, organism-based; conditions: in vivo
Brain [12] = test: Tmax in mouse brain at 20 mg/kg, po; format: ADME, organism-based; conditions: in vivo
Plasma [13] = test: Half life in mouse plasma at 20 mg/kg, ip; format: ADME, organism-based; conditions: in vivo
Plasma [14] = test: Half life in mouse plasma at 20 mg/kg, po; format: ADME, organism-based; conditions: in vivo
Brain [15] = test: Half life in mouse brain at 20 mg/kg, ip; format: ADME, organism-based; conditions: in vivo
Brain [16] = test: Half life in mouse brain at 20 mg/kg, po; format: ADME, organism-based; conditions: in vivo
HEK293 [17] = test: Effect on human luciferase-tagged SMN mRNA expressed in HEK293 cells assessed as SMN exon 7 included transcript at 1 and 10 uM after 24 hrs by qRT-PCR relative to GAPDH mRNA expression; format: cell-based
In short: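 SMN2-luciferase reporter cells treated with compound; total RNA isolated with Trizol, DNase I treated and reverse transcribed. SYBR Green qPCR for SMN exon 7-included and full-length transcripts, with GAPDH as reference.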

Liver = test: Half life in human liver microsomes; format: ADME, microsome
In short: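 Compound stability in mouse and human liver microsomes, expressed as half-life in min.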

[18] = target: Survival motor neuron protein (Homo sapiens) (UniProt Q16637); test: Stabilization of human SMN protein expressed in HEK293 cells at 10 to 30 uM after 24 hrs by luciferase reporter gene assay; format: cell-based; in short: as §2
HEK293 [19] = test: Effect on p62 level in HEK293 cells at 10 uM after 8 hrs by immunoblot analysis; format: functional, cell-based; conditions: Homo sapiens
In short: (§3)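 HEK293 cells exposed 8 h to DMSO, compound or chloroquine; LC3 and p62 assessed by immunoblot.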

HEK293 [20] = test: Effect on LC3-2 level in HEK293 cells at 10 uM after 8 hrs by immunoblot analysis; format: functional, cell-based; conditions: Homo sapiens; in short: as §3
CYP1A2 = target: T1, CYP1A2 (Homo sapiens, UniProt P05177); test: Inhibition of CYP1A2 (unknown origin) at 10 uM; format: ADME
T1 sequence (P05177 whole entry): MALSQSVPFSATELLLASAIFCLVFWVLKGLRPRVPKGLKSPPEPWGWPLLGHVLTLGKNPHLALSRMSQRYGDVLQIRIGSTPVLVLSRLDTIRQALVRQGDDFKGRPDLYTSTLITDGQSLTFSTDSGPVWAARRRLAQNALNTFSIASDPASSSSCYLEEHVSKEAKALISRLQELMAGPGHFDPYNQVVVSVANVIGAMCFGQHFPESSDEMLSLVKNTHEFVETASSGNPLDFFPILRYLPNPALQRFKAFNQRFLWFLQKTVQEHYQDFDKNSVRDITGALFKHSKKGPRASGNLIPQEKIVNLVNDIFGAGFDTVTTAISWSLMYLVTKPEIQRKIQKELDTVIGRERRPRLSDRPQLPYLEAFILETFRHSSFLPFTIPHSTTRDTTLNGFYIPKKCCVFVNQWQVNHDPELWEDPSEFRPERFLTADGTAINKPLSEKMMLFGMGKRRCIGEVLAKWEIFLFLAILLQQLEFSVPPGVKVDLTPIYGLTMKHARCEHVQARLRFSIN

Lampyridae = test: Effect on firefly recombinant luciferase protein
In short: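 Compound diluted in complete DMEM and incubated with recombinant firefly luciferase (1:10 000 in passive lysis buffer, 1 mg/mL BSA); activity read with SteadyLite reagent.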

[21] = target: Survival motor neuron protein (Homo sapiens) (UniProt Q16637); test: Stabilization of human SMN protein expressed in HEK293 cells expressing SMN2 promoter assessed as additive effect on SMN stabilization in presence of 0.1: 0.3 to 10:30 ratio of LDN-76070 to compound after 24 hrs by luciferase reporter gene assay; format: cell-based
In short: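 SMN2 reporter cells exposed 24 h to the two compounds alone or combined at constant ratio, DMSO held at 0.2%, and SMN-luc read. Theoretical additive effect taken as the sum of the single-agent activities.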

[22] = target: Survival motor neuron protein (Homo sapiens) (UniProt Q16637); test: Stabilization of SMN protein in 3813T fibroblasts derived from human SMA patient assessed as increase in SMN protein level after 48 hrs by SDS-PAGE and immunoblot

Survival motor neuron protein (Homo sapiens), sequence (Q16637 whole entry): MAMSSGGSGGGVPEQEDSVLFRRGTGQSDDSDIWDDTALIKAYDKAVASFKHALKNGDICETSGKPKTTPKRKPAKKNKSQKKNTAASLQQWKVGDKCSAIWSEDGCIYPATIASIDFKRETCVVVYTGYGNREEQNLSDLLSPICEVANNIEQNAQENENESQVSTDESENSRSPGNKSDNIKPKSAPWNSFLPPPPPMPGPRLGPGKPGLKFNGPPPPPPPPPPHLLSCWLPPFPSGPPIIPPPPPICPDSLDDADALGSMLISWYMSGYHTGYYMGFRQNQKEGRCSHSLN

fraction unbound [1]: 0.047
fraction unbound [2]: 0.035
solubility kinetic [4]: 31 µM (≈ 10.1 µg/mL)
Cmax (Plasma [6]): 286 ng/mL
AUC (Plasma [7]): 1641 ng·h/mL
AUC(0-t) at 24 h [8]: 51300 ng·h/mL
Tmax (Plasma [9]): 0.5 h
Tmax (Plasma [10]): 0.5 h
Tmax (Brain [11]): 0.5 h
Tmax (Brain [12]): 0.5 h
t1/2 (Plasma [13]): 2.2 h
t1/2 (Plasma [14]): 3.4 h
t1/2 (Brain [15]): 1.9 h
t1/2 (Brain [16]): 2.8 h
t1/2 (Liver): > 2 h
inhibition at 10 µM (CYP1A2): < 50%
Activity (Lampyridae): inactive
Structure (SMILES): O=C(Nc1ncc(C2(O)CCC2)s1)c1ccc(F)c(Cl)c1
Activity [3]: 190%
Activity [5]: Dose-dependent effect
Activity (HEK293 [17]): inactive
Activity [18]: Active
Activity (HEK293 [19]): inactive
Activity (HEK293 [20]): inactive
Activity [21]: Active
Activity [22]: Dose-dependent effect

Reference: ChEMBL document CHEMBL4020760, “Discovery of a Small Molecule Probe That Post-Translationally Stabilizes the Survival Motor Neuron Protein for the Treatment of Spinal Muscular Atrophy” (J Med Chem, 2017)
